ABHD4 inh – inhibits mouse alpha/beta hydrolase domain 4; Q8VD66; purified mABHD4, FP-Rh probe fluorescence polarization; inhibition, % at 8.92 µM; 370,000 tested, 0.54% active; AID 720543;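 active = inhibition exceeding the mean over every tested compound plus 3 SD, cut at about 30% in these data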
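Test system: mABHD4 protein | Buffer or medium: HEPES pH 7.0 buffer, 150 mM NaCl, 0.01% Pluronic F-127 | Probe or stimulus: FP-Rh fluorescent activity-based probe, added after compound pre-incubation | Timing: Pre-incubation 45 min, probe exposure 60 min, at 25 °C | Technique: Fluorescence polarization, excitation 525 nm, emission 598 nm, BODIPY TMR filters | Repeats: Single well per compound (singlicate)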
rCAG binder – binds r(CAG) RNA repeats. r(CAG) RNA repeat, TO-PRO-1 dye displacement fluorescence. inhibition, % at 3 µM. 370,000 tested, 1.3% active. AID 651821;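 active = inhibition above the plate cutoff, the mean of all test compounds on that plate plus 3 SD, cut at about 35% in these data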;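 also: higher means more dye released from RNA so lower well fluorescence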
TCR-CD3 inh – inhibitors of human TCR-CD3 interaction | TAMRA-labeled TCR probe fluorescence, biochemical | inhibition, % at 9.4 µM | 360,000 tested, 0.37% active; in the data active = inhibition above about 19%;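 also: recombinant mutant TCR 2C K166C tagged with TAMRA read by polarization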
PRMT1 FP inh – PRMT1 (human) inhibition, primary screen; Q99873; inhibition, % at 2.79 µM; recombinant PRMT1, activity-based probe fluorescence polarization; 370,000 tested, 1.3% active;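 active = inhibition above about 21% made by adding two undisclosed values, limit read from the data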
SIAE inh – human SIAE inhibition, primary screen | SIAE FP-Rh probe binding, fluorescence polarization | inhibition, % at 9.66 µM | 370,000 tested, 0.69% active | AID 1053197;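 active = inhibition above a cutoff: mean of compounds within the control limits plus 3 SD of those, cut at about 17% in these data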
Target sequence (Q9HAT2 whole entry, looked up): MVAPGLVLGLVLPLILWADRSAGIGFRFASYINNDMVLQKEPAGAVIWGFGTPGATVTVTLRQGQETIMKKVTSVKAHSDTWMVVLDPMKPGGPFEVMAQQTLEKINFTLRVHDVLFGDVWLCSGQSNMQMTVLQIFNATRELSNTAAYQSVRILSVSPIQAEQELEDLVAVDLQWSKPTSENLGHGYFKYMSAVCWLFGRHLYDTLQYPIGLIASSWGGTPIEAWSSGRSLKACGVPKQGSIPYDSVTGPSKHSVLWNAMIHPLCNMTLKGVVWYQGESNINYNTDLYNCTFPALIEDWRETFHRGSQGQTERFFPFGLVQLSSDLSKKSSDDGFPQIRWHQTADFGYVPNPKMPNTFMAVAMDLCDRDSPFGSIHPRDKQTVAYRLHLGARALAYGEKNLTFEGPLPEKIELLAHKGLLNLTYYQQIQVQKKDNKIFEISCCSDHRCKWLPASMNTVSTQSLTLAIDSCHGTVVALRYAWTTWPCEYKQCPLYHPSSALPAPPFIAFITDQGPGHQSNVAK
SIAE inh conf – human SIAE inhibition, confirmation | SIAE FP-Rh activity-based probe, fluorescence polarization | shares compounds with SIAE inh | inhibition, % at 9.66 µM | AID 1117263 | 2,300 tested, 13% active;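 active = mean inhibition of the replicates above the hit cutoff set in the primary screen, cut at about 17% in these data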;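 also: inhibitors lower polarization as more probe stays unbound to SIAE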
Each line names hits and unclear results; the compound was inactive in the other large screens (follow-up assays come after a bar, where shown). An excerpt weighted towards active compounds, which were near 3.3% of everything screened.

COc1ccc(NC(=S)N/N=C/c2cccn2Cc2ccc(F)cc2)cc1	SIAE inh 18.6 | SIAE inh conf inactive
COc1ccc(Cc2nnc(N)s2)cc1	SIAE inh 17 | SIAE inh conf inactive
CC(=O)Nc1ccc(N2C(=O)CC(Sc3nc4ccccc4s3)C2=O)cc1 (stereo unspecified)	none
Cc1c(C(=O)O)sc2nc(-c3cccs3)cc(C(F)(F)F)c12	none
COC(=O)C1CN(Cc2cn(CCOC(C)=O)nn2)CCS(=O)(=O)N1Cc1ccccc1 (stereo unspecified)	none (no result: TCR-CD3 inh)
CCOc1ccc(N2C(=O)CC(Sc3nc4ccc(OCC)cc4s3)C2=O)cc1 (stereo unspecified)	none
Cc1cc(Cl)ccc1NC(=O)CN1CCCC1	SIAE inh 22.5 | SIAE inh conf inactive
Cn1c2ccccc2c(=O)c2c(=O)n(CCCc3ccccc3)cnc21	none (no result: TCR-CD3 inh)
O=C1[C@@H]2CSCN2C(=O)CN1Cc1c(F)cccc1Cl	none
CC(=O)NC(c1ccc(C(C)C)cc1)c1ccc2cccnc2c1O (stereo unspecified)	SIAE inh 23 | SIAE inh conf 29
COc1cccc(C(=O)N2CCC[C@@H]2C(=O)N2CCC[C@H]2C(=O)NCc2ccccc2)c1	none
COc1ccc(NC2=CC(c3ccc(OC)c(OC)c3)N(c3ccc(OC)cc3)C2=O)cc1 (stereo unspecified)	none
O=C(NC1CCCCN(Cc2cccc(C(F)(F)F)c2)C1=O)c1cccc(F)c1 (stereo unspecified)	none (no result: TCR-CD3 inh)
COc1cc(F)ccc1Oc1cccc2c1S(=O)(=O)N([C@H](C)c1ccccc1)C[C@@H](COCc1ccccc1)O2	none
N#Cc1c(/N=C/c2cccnc2)sc2c1CCCC2	SIAE inh 22 | SIAE inh conf inactive
CC(=O)NC(c1ccc(C)cc1)c1cc(Cl)c2cccnc2c1O (stereo unspecified)	SIAE inh 20 | SIAE inh conf inactive
CCOC(=O)c1sc(Nc2nc3ccc(OC)cc3s2)cc1C	SIAE inh 34.5 | SIAE inh conf inactive
Nc1sc(-c2ccccc2)cc1C(=O)NCCc1c[nH]c2ccccc12	SIAE inh 26 | SIAE inh conf inactive
Cc1cc(C)c2c(n1)SCC(=O)N2CC(=O)Nc1cccc(Cl)c1	none
CC1(C(=O)Nc2cccc(Oc3ccccc3)c2)CCN1Cc1cc2ccccc2o1 (stereo unspecified)	none
COc1ccc(N(CC(O)CN2CCOCC2)S(=O)(=O)c2ccccc2)cc1 (stereo unspecified)	none
CN(Cc1ccc(F)cc1)S(=O)(=O)c1ccc2[nH]c(=O)[nH]c2c1	none
COC(=O)c1cc(-c2ccc(C(C)(C)C)cc2)c(=O)n2c1CCC2	none (no result: TCR-CD3 inh)
Cc1ccc(-c2nc(C(F)(F)F)cc(=O)[nH]2)cc1	none
Nc1[nH]c(C(=O)c2ccccc2)c(-c2ccc([N+](=O)[O-])cc2)c1C(=O)NCCc1c[nH]c2ccccc12	none
CCC1NC(=O)c2cc3ccccc3cc2-n2c1nc1cc(C)cc(C)c1c2=O (stereo unspecified)	SIAE inh 17 | SIAE inh conf inactive
COc1ccc(C2CC(c3ccccc3)=NN2c2ccc(/C=N/NC(=O)c3ccncc3)cc2)cc1 (stereo unspecified)	SIAE inh 17 | SIAE inh conf inactive
Nc1nc(C(F)(F)F)cc(=O)[nH]1	SIAE inh 21 | SIAE inh conf inactive
Cc1cc(C)c2c(c1)/C(=N/NC(=S)Nc1ccc(F)cc1)CCC2	SIAE inh 20 | SIAE inh conf inactive
CN(Cc1ccccc1F)C(=O)C1CCC(CNS(=O)(=O)c2cccc3cccnc23)CC1 (stereo unspecified)	none (no result: TCR-CD3 inh)
CCOc1ccc(CCNC(=O)CCCn2c(=O)c3cccn3c3cccnc32)cc1OCC	SIAE inh 22.3 | SIAE inh conf inactive
CC[C@]12c3[nH]c4cc(-c5ccco5)ccc4c3CCN1C(=O)[C@@H](CC(=O)NCC13CC4CC(CC(C4)C1)C3)C[C@@H]2C(=O)N1CCN(C(=O)c2ccco2)CC1	SIAE inh 18 | SIAE inh conf inactive
CCOC(=O)COn1c(=O)c(-c2ccc(Br)cc2)[n+]([O-])c2ccccc21	SIAE inh 17 | SIAE inh conf inactive
CCC12CCCN3CCc4c(n(c5ccccc45)C(O)(C(=O)OC)C1)C32 (stereo unspecified)	SIAE inh 21 | SIAE inh conf inactive
O=C1[C@@H](C2CC2)[C@@H]2c3ccccc3C=NN2[C@@H]2c3ccccc3C=NN12	SIAE inh 23.1 (no result: TCR-CD3 inh) | SIAE inh conf inactive
CCn1c(=O)c(C(=O)NNC(=O)c2ccccc2F)c(O)c2ccccc21	none
NNC(=O)c1oc2nc(-c3cccs3)cc(-c3ccco3)c2c1N	SIAE inh 55 | SIAE inh conf 75
COc1ccc(OC)c(NC(=O)CSc2nc3[nH]c(=O)cc(O)c3s2)c1	SIAE inh 19 | SIAE inh conf inactive
CCC(=O)NC(c1ccco1)c1cc(Cl)c2cccnc2c1O (stereo unspecified)	none
CCOc1c(Cl)cc(CNc2ccc(N3CCCC3)cc2)cc1OC	SIAE inh 21 | SIAE inh conf inactive
CCOC(=O)C1(C)C=C(Nc2ccc(OC)cc2)C(=O)N1c1ccc(OC)cc1 (stereo unspecified)	none
N#Cc1c(-c2ccccc2)nc(SCC(=O)NC2CCCCC2)[nH]c1=O	none
Cc1ccnc(SCc2cc(=O)c(OC(=O)c3ccc(C#N)cc3)co2)n1	none (no result: rCAG binder, TCR-CD3 inh)
NC(=O)c1ncn([C@@H]2O[C@H](C(=O)N[C@H](Cc3c[nH]c4ccccc34)C(=O)N3CCN(C(=O)N4CCOCC4)CC3)[C@@H](O)[C@H]2O)n1	SIAE inh 52.0 | SIAE inh conf 33.4
COc1ccc(Nc2nc(NCc3ccco3)nc(N/N=C/c3ccc(O)cc3)n2)cc1	SIAE inh 29 | SIAE inh conf inactive
CN(C)c1ccc(C2CC(c3cccc(NS(C)(=O)=O)c3)=NN2C(=O)c2ccccc2)cc1 (stereo unspecified)	none
CC(NC(=O)c1ccccc1)C(=O)N/N=C/c1ccco1 (stereo unspecified)	SIAE inh 18 | SIAE inh conf inactive
O=C(CC1Nc2cccc3cccc(c23)NC1=O)Nc1ccc(F)cc1 (stereo unspecified)	SIAE inh 24 | SIAE inh conf inactive
CCOC(=O)CN(C(=O)CSc1nnc2c(n1)[nH]c1ccccc12)c1ccccc1	SIAE inh 23 | SIAE inh conf inactive
O=C(c1ccc(Cl)cc1)N1CCC2CC1c1cc(-c3ccccc3)ccc12 (stereo unspecified)	SIAE inh 21 | SIAE inh conf inactive
COc1ccccc1NC(=O)Nc1nc(C(N)C2CCCCC2)cs1 (stereo unspecified)	none
COc1ccc(NC(=O)N2CCC(N(C)CCC(C)C)CC2)cc1OC	none (no result: TCR-CD3 inh)
C[C@@H]1ON(C)[C@H]2C[C@H]3c4[nH]c5c(-c6ccc7c(c6)OCO7)cccc5c4CCN3C[C@@H]12	none (no result: TCR-CD3 inh)
COc1ccccc1NC(=O)c1ccc(-n2ccnc2)c([N+](=O)[O-])c1	SIAE inh 24 | SIAE inh conf inactive
C=CCN(CC#CCN(C)C(=O)c1cccn1C(=O)OC(C)(C)C)Cc1ccc(OC)cc1OC	none (no result: TCR-CD3 inh)
O=C1CCCC(O)=C1N=Nc1ccc2c(c1)OCO2	none
COC(=O)C1=C(C(=O)OC)C2(OC1c1ccccc1C)C(=O)c1ccccc1C2=O (stereo unspecified)	SIAE inh 18.9 | SIAE inh conf inactive

High-throughput results (PubChem)
